Screening results from PubChem.
The list is not random: actives were taken first. Their share in the collection is about 2.3%.
TRPC4 agonist: activators of mouse TRPC4 channel; hit rate 0.49% among 310,000; Q9QUQ5; B-score at 10 µM; HEK293 TRPC4beta/mu-opioid, Fluo4 calcium fluorescence; hits give high values;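 active = B-score above 5 SD of library B-scores, and initial fluorescence ratio not above library mean plus 5 SD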;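 note: positive B-score marks a calcium rise read as TRPC4 activation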
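Test system: HEK293 cells stably co-expressing mouse TRPC4beta and mu-opioid receptor | Schedule: Fluo4 dye loading 45 min at room temperature, 110 s recording | Measured by: Kinetic Fluo4 calcium fluorescence, 5 s baseline at 1 Hz | Evaluation: B score of integrated ratio | Controls: Buffer (low) and maximal DAMGO (high)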
TRPC4 PAM: TRPC4 (mouse) allosteric potentiation; hit rate 0.42% among 310,000; HEK293 TRPC4beta/mu-opioid, DAMGO EC20, Fluo-4 Ca2+ flux; hits give high values; Q9QUQ5; B-score at 10 µM;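 active = B-score of calcium response area above 5 SD of library B-scores, with initial fluorescence ratio within 5 SD of library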;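 note: B-score of integrated fluorescence ratio over time as area under calcium response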
TRPC4 inh: inhibitors of mouse TRPC4 channel. B-score at 10 µM. Q9QUQ5. hit rate 0.39% among 300,000. HEK293 TRPC4beta/mu-opioid, DAMGO-evoked Fluo4 calcium flux; hits give low values;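 active = B-score over 3 SD under the library average, no early fluorescence shift, positive overall ratio signal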
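Test system – stable TRPC4beta/mu-opioid receptor HEK293 cells · Probe or stimulus – DAMGO, a submaximal dose followed by a maximal one · Dosing – one concentration per compound · Signal – Fluo4 calcium fluorescence by kinetic imaging, 5 s 1 Hz baseline · Evaluation – per-well B score of integrated baseline-normalized Fluo4 ratio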
TRPC6 inh: mouse TRPC6 channel inhibition | AID 2553 | Q61143 | HEK293-TRPC6, membrane potential dye, ACh-evoked depolarization; hits give low values | hit rate 1.1% among 310,000 | B-score at 10 µM;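 active = B-score under library mean minus 3 SD, initial fluorescence not abnormally high, positive integrated signal ratio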;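 note: B-score derived from integrated fluorescence ratio over the kinetic read; more negative B-score means stronger inhibition of depolarization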
TRPC6 activator: mouse TRPC6 channel activation. HEK293-TRPC6 membrane potential dye fluorescence; hits give high values. B-score at 10 µM. AID 2550. hit rate 0.13% among 310,000. Q61143;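 active = B-score of the integrated fluorescence ratio above library mean plus 3 SD, and starting fluorescence ratio within library mean plus 5 SD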;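 note: higher score means more depolarization so channel activation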
* marks the source's active call; other numbers are inactive results; i = inactive.

SMILES | TRPC4 agonist | TRPC4 PAM | TRPC4 inh | TRPC6 inh | TRPC6 activator
COc1ccc(N=Cc2c(O)n(CC3CCCO3)c(=O)[nH]c2=O)cc1 (stereo not given) | i | i | i | i | i
CCCCCSc1cc(O)c(C(CNC)C(C)C)cc1OC (stereo not given) | i | i | i | i | i
CC(NCc1cccc(Cl)c1Cl)C(O)c1ccccc1 (stereo not given) | i | i | i | i | i
CN1CCc2nc(N)c(C#N)c(-c3ccccc3)c2C1 | i | i | i | i | i
Cc1ccccc1CCNCc1ccc(Br)cc1 | i | i | i | i | i
Cc1cc(-c2ccccc2)cc(C)[n+]1Cc1ccccc1 | 106* | i | i | i | i
CCCCn1c(N)c(C(=O)NCCN2CCOCC2)c2nc3ccccc3nc21 | i | i | i | i | i
O=C(c1ccc2c3c(cccc13)CC2)C1CCCN(Cc2ncc[nH]2)C1 (stereo not given) | 46* | i | i | i | i
O=c1[nH]c(=S)n(CCC2=CCCCC2)c(O)c1/C=N/N1CCOCC1 | i | i | i | i | i
C/C=C(\C)C(=O)OC1C(C)=C2C(C1OC(=O)CCCCC)C(C)(OC(C)=O)CC(OC(=O)CCC)C1(O)C2OC(=O)C1(C)O (stereo not given) | 71* | i | i | -5.77* | i
N=c1n(CCO)c2ccccc2n1Cc1ccccc1 | i | i | -7* | i | i
C=CCOC(=O)C1=C(C)OC(N)=C(C#N)[C@@]12C(=O)N(CC(N)=O)c1ccccc12 | i | 22* | i | i | i
Cc1cc(NCCN)nc2ccccc12 | i | 28* | i | i | i
C[N+]1(C)[C@@H]2CC[C@H]1CC(OC(=O)C(CO)c1ccccc1)C2 (stereo not given in full) | i | i | i | -7.06* | i
O=C1NC(=O)N(c2ccccc2)C(=O)/C1=C\C=C\c1ccccc1 | i | i | i | i | i
C[C@@H](N)Cc1cnc[nH]1 | 197* | i | i | i | i
Cc1cccc(CNCCc2c[nH]c3ccccc23)c1 | i | i | i | i | i
COCCN(C(=O)COC(=O)Cc1ccccc1)c1c(N)n(Cc2ccccc2)c(=O)[nH]c1=O | i | i | i | i | i
COc1cc2c3cc1Oc1cc(ccc1O)C[C@@H]1c4c(cc(OC)c(O)c4Oc4ccc(cc4)C[C@H]3N(C)CC2)CCN1C | 117* | i | i | i | i
COc1ccc(CCNCc2ccccc2F)cc1OC | i | i | i | i | i
CCCCc1ncc(CN2CCCC(C(=O)c3ccc(SC)cc3)C2)[nH]1 (stereo not given) | i | i | -6* | i | i
CCOC(C(=O)OCCCN(CC)CC)(c1ccccc1)c1ccccc1 | i | i | i | i | i
CC1=C(C(=O)OC(C)C)[C@]2(C(=O)N(CC(N)=O)c3ccccc32)C(C#N)=C(N)O1 | i | i | i | i | i
CN1CCN(Cc2nc3ccccc3n2C)CC1 | i | 11* | i | i | i
COC(=O)C1=CCCN(C)C1 | 99* | i | i | i | i
SMILES | TRPC4 agonist | TRPC4 PAM | TRPC4 inh | TRPC6 inh | TRPC6 activator
COP(=S)(OC)c1c(C)nn(CCC#N)c1NC(=O)c1ccc(Cl)cc1 | i | i | i | i | i
CCCCn1c(O)c(C(C)=NCc2ccc(F)cc2)c(=O)[nH]c1=O | i | i | i | i | i
CC1CCCN(C(=O)c2ccc(N3CC4CC(C3)c3cccc(=O)n3C4)c([N+](=O)[O-])c2)C1 (stereo not given) | i | i | i | i | i
Fc1ccc(C2NCCc3[nH]cnc32)cc1 (stereo not given) | 60* | i | i | i | i
CN1CC(C(=O)c2ccc(Cl)cc2)C(c2ccc(Cl)cc2Cl)C1 (stereo not given) | i | i | i | i | i
O=C(c1ccc2c3c(cccc13)CC2)C1CCCN(CC2CC2)C1 (stereo not given) | 158* | i | i | i | i
O=C(c1ccc(Cl)cc1)C1CCCN(Cc2ccc3ncccc3c2)C1 (stereo not given) | 80* | i | i | i | i
CN(C)C(CNC(=O)Cc1c(Cl)cccc1Cl)c1ccccc1 (stereo not given) | 219* | i | i | i | i
COc1ccc(CCn2c(O)c(/C=N/N3CCOCC3)c(=O)[nH]c2=O)cc1OC | i | i | i | i | i
COc1ccc2c(c1O)C13CCN(C)C(C2)C1CCC(=O)C3 (stereo not given) | 93* | i | i | i | i
CC/C(=C\C=C\[C@@H]1C=C[C@@H]2CCC[C@H]2[C@@H]1C(=O)c1ccc[nH]1)[C@@H]1O[C@@H]([C@@H](C)C(=O)O)CC[C@@H]1C | 67* | i | i | i | i
c1ccc(P(c2ccccc2)c2ccccn2)cc1 | i | i | i | i | i
Cc1ccc(C)c(NC(=S)NCCc2cnc[nH]2)c1 | 142* | i | i | i | i
Clc1ccc(CCNCc2ccncc2)c(Cl)c1 | 50* | i | i | i | i
CC1CCCC(C)N1/N=C/c1c[nH]c2ccc(Br)cc12 (stereo not given) | i | 34* | i | i | i
COc1ccc(Cl)cc1C(=O)C1CCCN(CCO)C1 (stereo not given) | 70* | i | i | i | i
O=[N+]([O-])c1ccc(C[n+]2c(-c3ccccc3)cc(-c3ccccc3)cc2-c2ccccc2)cc1 | i | i | i | i | i
Clc1cccc(C2NCCc3[nH]cnc32)c1 (stereo not given) | 50* | i | i | i | i
COc1ccc(CCC(=O)NCCc2cnc[nH]2)cc1 | i | i | i | i | i
C[N+]1(CCC(C(N)=O)(c2ccccc2)c2ccccc2)CCCCC1 | i | i | i | -9.67* | i
CCOC(=O)C1(c2ccccc2)CCN(CCC(=O)Nc2ccccc2OC)CC1 | 50* | i | i | i | i
O=C(Cn1ncc2ccccc21)N1CCC2(CC1)OCCO2 | i | i | i | i | i
O=c1[nH]c(=O)n(Cc2ccc(F)cc2)c(O)c1C=NCCCO | 57* | i | -5* | i | i
Clc1ccc2c(c1)C(c1ccccc1Cl)=NCc1nnc(N3CCN(CCOc4ccccc4)CC3)n1-2 | i | 29* | i | i | i
Cc1ccccc1C(O)(Cc1ccccc1)C1CN2CCC1CC2 (stereo not given) | 87* | i | i | i | i
